Measured values reported in ChEMBL document CHEMBL1833957, “P1-substituted symmetry-based human immunodeficiency virus protease inhibitors with potent antiviral activity against drug-resistant viruses” (J Med Chem, 2011).
≈ marks a conversion by molar mass, not a printed value.

Experiments:
[1] = AUC in rat at 5 mg/kg, po; type: ADME, organism-based; design: dose 5 mg/kg, route oral; settings: plasma
How it was run: (§1)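 Rats given a single 5 mg/kg oral dose with no ritonavir. Plasma Cmax is reported in μg/mL and AUC in μg h/mL.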

[2] = test system: Human immunodeficiency virus 1; assay: Antiviral activity against HIV1 A17 harboring protease L10F, V32I, M46I, I47V, Q58E and I84V mutant infected in human MT4 cells assessed as inhibition of virus-induced cell death after 5 days by MTT assay relative to wild type HIV1 pNL4-3; type: functional
[3] = Aqueous solubility of the compound; type: physicochemical; settings: buffer
[4] = Permeability of the compound; type: ADME; settings: not told; read-out: permeability
[5] = test system: Human immunodeficiency virus 1; assay: (§2) Antiviral activity against HIV1 isolate 1 harboring protease L10I, E35D, N37D, M46I, I54V, G57R, L63P, A71V, T74P, I84V, L90M, I93L mutant infected in human MT4 cells assessed as inhibition of virus-induced cell death after 5 days by MTT assay relative to wild type HIV1 pNL4-3; type: functional
[6] = Oral bioavailability in rat at 5 mg/kg; type: ADME, organism-based; settings: in vivo
[7] = test system: Human immunodeficiency virus 1; assay: as §2, with “HIV1” for “HIV1 isolate 1”, “I13V, G16A, Q18H, L33F,” for “E35D,”, “G57R, Q61H,I62V,” for “G57R,”, “A71L, I72T, L76V, V77I, V82A, N88G,” for “A71V, T74P, I84V,”; type: functional
[8] = Metabolic stability in human liver microsomes assessed as disappearance of the compound after 20 mins; type: ADME, Microsome; settings: read-out: Drug metabolism
[9] = test system: Human immunodeficiency virus 1; assay: Antiviral activity against wild type HIV1 pNL4-3 infected in human MT4 cells assessed as inhibition of virus-induced cell death after 5 days by MTT assay in presence of 50% human serum; type: functional, organism-based; settings: Human immunodeficiency virus 1, pNL4-3, MT4, 120 h
[10] = test system: Human immunodeficiency virus 1; assay: Antiviral activity against wild type HIV1 pNL4-3 infected in human MT4 cells assessed as inhibition of virus-induced cell death after 5 days by MTT assay; type: functional, organism-based; settings: Human immunodeficiency virus 1, pNL4-3, MT4, 120 h
How it was run: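 EC50 measured against wild-type virus in MT-4 cells, with no human serum added.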

[11] = Cmax in rat at 5 mg/kg, po; type: ADME, organism-based; design: dose 5 mg/kg, route oral; settings: in vivo; how it was run: as §1
[12] = test system: Human immunodeficiency virus 1; assay: Antiviral activity against HIV1 B26 harboring protease L33F, K45I, M46I, I50V, A71V and V82F mutant infected in human MT4 cells assessed as inhibition of virus-induced cell death after 5 days by MTT assay relative to wild type HIV1 pNL4-3; type: functional

COC(=O)N[C@H](C(=O)N[C@@H](Cc1ccccc1)C[C@H](O)[C@H](Cc1ccc(-c2cncc(F)c2)cc1)NC(=O)[C@@H](NC(=O)OC)C(C)(C)C)C(C)(C)C
AUC [1]: 160 ng·h/mL
fold change (FC) [2]: 3
solubility [3]: 10.4 µM (≈ 7.51 µg/mL)
Papp [4]: 7.3 ×10⁻⁶ cm/s
fold change (FC) [5]: 38
bioavailability [6]: 13%
fold change (FC) [7]: 2
metabolised at 20 min [8]: 40%
EC50 [9]: 24 nM
EC50 [10]: 4 nM
Cmax [11]: 110 ng/mL
fold change (FC) [12]: 3
